# Screens: PubChem BioAssay, several laboratories
# Apaf-1 inh: human Apaf-1 inhibition | O14727 | reconstituted apoptosome caspase-3 activity, DEVD-Rh110 fluorescence | inhibition, % at 20 µM | 0.71% of 330,000 active | AID 489030; active means inhibition of at least 40% at 20 µM
#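 Medium: Hepes buffer, pH 7.5 / System: biochemical Apaf-1 apoptosome reconstitution / Measured by: Rh110 fluorescence, excitation 480 nm, emission 540 nm / Times: compound with Apaf-1, dATP, procaspase-3 30 min, then 50 min reaction, room temperature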
# EBNA-1 inh: blocks EBNA-1 binding to DNA. inhibition, % at 14.8 µM. EBNA-1 DNA binding, fluorescence polarization. 0.34% of 300,000 active. AID 1950; in the data active means inhibition above about 28%
# GSTO1 counter: counter-screen for RBBP9 inhibitors: inhibitors of human GSTO1; P78417; recombinant GSTO1, activity-based probe fluorescence polarization; 1.1% of 300,000 active; inhibition, % at 5.96 µM;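 active means inhibition above the campaign mean inhibition plus 3 SD, cut at about 35% in these data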
# procasp3 activ: activators of human procaspase-3 | recombinant procaspase-3 D3A, Ac-DEVD-pNA absorbance 405 nm | activation, % at 8.5 µM | 0.11% of 330,000 active | AID 463141;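 active means activation above the mean of all tested compounds plus 3 SD, cut at about 21% in these data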
# Target sequence (P42574 whole entry D9A/D28A/D175A): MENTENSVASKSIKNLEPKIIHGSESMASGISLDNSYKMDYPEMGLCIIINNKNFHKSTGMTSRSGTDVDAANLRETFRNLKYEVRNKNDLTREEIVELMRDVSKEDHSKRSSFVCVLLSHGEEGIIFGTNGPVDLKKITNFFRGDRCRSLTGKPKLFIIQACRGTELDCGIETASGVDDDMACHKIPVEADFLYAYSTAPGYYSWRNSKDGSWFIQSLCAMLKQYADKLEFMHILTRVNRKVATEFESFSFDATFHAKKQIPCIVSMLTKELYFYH
#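 material = Procaspase-3 D3A mutant | probe or stimulus = Ac-DEVD-pNA | compound = single dose, 8.5 µM nominal compound, 0.8% DMSO | timing = 1 h preincubation, 2 h reaction | measured by = 405 nm absorbance of p-nitroaniline, reads at 0 and 120 min | benchmarks = DMSO-only low control, 5 µM PC-3 D3A high control | repeats = singlicate, each compound tested once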
# procasp7 counter: counter-screen: procaspase-7 (human) activation; P55210; recombinant procaspase-7, Ac-DEVD-pNA absorbance 405 nm; D23A/D198A/D206A triple mutant, cannot self-cleave; scale: DMSO 0, 5 µM enzyme 100; activation, % at 8.5 µM; 0.093% of 330,000 active;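 active means percent activation above the screen-wide mean plus 3 SD, cut at about 25% in these data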
#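 Material: Procaspase-7 triple mutant (PC-7 D3A) | Quantity: 2 µM procaspase-7 mutant as dispensed | Reagent: DEVD-pNA substrate | Times: 1 h preincubation, 2 h reaction | Technique: 405 nm absorbance of p-nitroaniline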
# ZTA DNA inh: blocks Epstein-Barr virus ZTA, an EBNA-1 counter-screen | ZTA-DNA binding, fluorescence polarization | inhibition, % at 11 µM | 0.15% of 320,000 active; in the data active means inhibition above about 33%
# Apaf-1 inh conf2: confirmation of Apaf-1 inhibitors | shares compounds with Apaf-1 inh | reconstituted apoptosome, caspase-3 DEVD-Rh110 fluorescence | inhibition, % at 20 µM | 25% of 1,800 active;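 active means mean inhibition of at least 40% at 20 µM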
# Rh110 interf inh: Rh110 signal interference in Apaf-1 inhibitor counter-screen; shares compounds with Apaf-1 inh; Rh110 fluorescence interference, quenched caspase reaction; activation (fluorescence interference), % at 20 µM; 1,800 tested, under 10 active; AID 504615;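 active means signal rise of 40% or more at 20 µM, treated as a fluorescence artifact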
# Apaf1 inh interf: Apaf-1 inhibitor counter-screen fluorescence artifact; AID 588538; fluorescence interference counterscreen, Apaf-1 assay format; IC50, µM; shares compounds with Apaf-1 inh; 460 tested, under 10 active; call rule not given here
# Numbers stand for hits; - = inactive; . = no result shown. Compounds with a hit are over-represented: about 1.8% of the library has one in this group of screens.
SMILES,Apaf-1 inh,EBNA-1 inh,GSTO1 counter,procasp3 activ,procasp7 counter,ZTA DNA inh,Apaf-1 inh conf2,Rh110 interf inh,others
O=C(C1CC(=O)N(c2ccccc2F)C1)N1CCOCC1 (configuration not stated),-,.,.,-,-,.,.,.,
CC(=O)c1ccc(NC(=O)CC2Nc3cccc4cccc(c34)NC2=O)cc1 (configuration not stated),89,-,41,-,-,-,-,-,
Cc1nnc(C)n1/N=C/c1c(O)ccc2ccccc12,-,-,-,-,-,-,.,.,
O=C(COC(=O)c1cc(Br)ccc1O)c1ccc(F)cc1,-,.,.,-,-,.,.,.,
O=C(c1ccccc1NS(=O)(=O)c1ccc(Br)cc1)N1CCOCC1,-,.,.,.,.,.,.,.,
O=C(C[n+]1cccc(C(=O)N/N=C/c2ccc(Br)cc2)c1)c1ccccc1,50,.,.,-,-,-,-,-,
O=C(COC(=O)c1ccc2ccccc2n1)Nc1ccccc1F,-,.,.,-,-,.,.,.,
Cc1[nH]n(-c2ccccc2)c(=O)c1C(c1cccc([N+](=O)[O-])c1O)c1c(C)[nH]n(-c2ccccc2)c1=O,87.8,-,63.8,-,-,-,-,-,
COc1cc(/C=C2\C(=O)N(CCC#N)N=C2C)c(Br)cc1OC(C)C,78.5,-,36.0,-,-,-,-,-,
COc1ccc(S(=O)(=O)N2CCCCCC2)cc1C(=O)NCCc1ccccc1,47,.,.,-,-,-,-,-,
FC(F)(F)c1cc(CO[C@@H]2CCCN[C@@H]2c2ccccc2)cc(C(F)(F)F)c1,47.3,-,-,-,-,-,-,-,
CN(C(=S)Nc1ccc(SC(F)F)cc1)c1ccc(O)cc1,70,-,66,-,-,-,-,-,
CCN(C(=O)COC(=O)/C=C/c1c(C)nn(-c2ccccc2)c1C)C1CCS(=O)(=O)C1 (configuration not stated),-,-,-,-,-,-,.,.,
COC(=O)CCC(=O)OC1(C)C(=O)C=C2C=C(C3CC3)N(CC3CC3)C=C2C1=O (configuration not stated),56.8,-,-,-,-,-,-,-,
C[C@@H]1CN([C@H](C)CO)C(=O)Cc2cc(NS(=O)(=O)c3ccc(F)cc3)ccc2O[C@H]1CN(C)Cc1ccc(C(=O)O)cc1,-,.,.,-,-,.,.,.,
O=C(c1ccc2nc(-c3ccco3)c(-c3ccco3)nc2c1)N1CCN(c2ccccc2)CC1,40,-,-,-,-,-,-,-,
O=C(c1cc2ccccc2o1)N1CCN(c2ncccn2)CC1,-,.,.,-,-,.,.,.,
Cc1cc(C(=O)CCC(=O)NCC2COc3ccccc3O2)c(C)s1 (configuration not stated),-,-,-,-,-,-,.,.,
C[C@@H](CN1CCC[C@H]1CN1C(N)=NC[C@@H]1Cc1ccccc1)N1C[C@@H](Cc2ccccc2)N(CCc2ccc(Cl)c(Cl)c2)C1=N,74,.,.,-,-,.,-,-,
COc1ccc(CNc2ccc3cn[nH]c3c2)c(OC)c1OC,46,-,-,-,-,-,-,-,
Nc1ccc(Br)c2cccnc12,84.9,-,-,-,-,-,46.3,-,Apaf1 inh interf=-
N#Cc1c(N2CCCCC2)nc(N)c2c(N)nc3c(c12)CC(c1ccccc1)O3 (configuration not stated),42,-,-,-,-,-,-,-,
FC(F)(F)c1ccc(CN2C[C@@H]3C(c4ccc(Cl)nc4)C4(c5cccnc5)CC3(C4)[C@H]2c2ccccc2)cc1 (some centres not stated),42,-,-,-,-,-,-,-,
Cc1ccc(NC(=O)CCS(=O)(=O)c2cccc3nonc23)c(Br)c1,-,-,-,-,-,-,.,.,
